The results in this text go back to PubChem BioAssay.

Usually viability stands for a read-out of living cells in per cent, often relative to untreated cells. As a reminder, the inhibition is the drop in the measured response relative to a control, in per cent.

Experiment [1] is described as follows: Her2 expression decrease, cell viability multiplex – SKBR3 breast tumor cells, AlphaScreen, ATP viability, primary screen (AID 461;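 active = Her2 level under about 52% in both replicate screens, with viability over 70% of control, limit read from the data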;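 as to Her2 level: lower value means less Her2 protein in the cells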;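 as to viability: percent of carrier control wells set as 100% viability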). Particulars: SKBR3 Her2 protein level, 18-24 h, measured here: SKBR3 viability, ATP luminescence, at 10 µM. For orientation: Bead proximity is the source of the signal in Alpha formats.
Experiment [2] concerns the target Receptor tyrosine-protein kinase erbB-2 (Homo sapiens) (UniProt P04626). Described as above. Particulars: 18-24 h, at 10 µM, stronger effect = lower value.
Experiment [3] in a line: reduced viability of SK-BR-3 breast cancer cells – cell-based, 24 h, human, pilot screen (AID 572).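 Also: compound exposure lasted between 18 and 24 h rather than exactly 24 h; 100% = carrier-treated control wells.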 To be noted: SK-BR-3 viability, CellTiter-Glo luminescence, at 10 µM, stronger effect = lower value. A general note: In ATP-based viability assays light output follows the ATP content of the culture.
The nature of experiment [4]: HUVEC growth inhibition – cell-based, human, primary screen (AID 575;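 active = viability at or below 30% in both replicate assays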;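 also: 100% = median of untreated cell wells with 0.1% DMSO on each plate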). To be noted: HUVEC proliferation, CellTiter-Glo luminescence, 72 h; at 10 µM; stronger effect = lower value. The method, boiled down: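 material = primary HUVEC, no more than 12 passages | input = 1250 cells per well | controls = vehicle and MePR control wells | measured by = CTG luminescence | times = 72 h compound incubation | format = collagen-coated 384-well format | read-out = % viability vs DMSO wells | doses = single 10 µM dose, 0.1% DMSO, from 5x medium stock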

A short description of experiment [5]: H69AR cell proliferation blockers – human, duplicate replicates, primary screen (AID 580;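 active = viability at or under a set limit in both replicates, limit being median viability minus 3 SD, cut at about 48% in these data, passing the limit was not always enough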;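 also: 100% = mean luminescence of untreated wells and 0% = no signal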). To be noted: H69AR lung tumor cells viability, ATP luminescence, 72 h; at 10 µM; stronger effect = lower value.
Experiment [6] can be described thus: MRP1 drug-resistance reversers in H69AR cells – cell-based, doxorubicin co-treatment, pilot screen (AID 601;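 active = viability loss from added drug above about 55%, and viability with drug at most 40%, in both replicates, limit read from the data, passing the limit was not always enough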). Particulars: CellTiter-Glo, 72 h, at 10 µM; for differential viability (reversal): stronger effect = higher value.
Experiment [7] in a line: yeast transport mutant growth inhibition pilot in 384-well plates, post-Golgi transport modulator project (AID 636; in the data active = inhibition above about 31%). To be noted: absorbance 615 nm, about 18 h, stronger effect = higher value.
Experiment [8] is described as follows: growth suppression of yeast trafficking mutant, preliminary HTS, modulators of trafficking downstream of Golgi apparatus project, 1536-format plate, OD 615 nm (AID 637; in the data active = inhibition above about 30%). Particulars: yeast transport mutant growth, absorbance 615 nm, 18 h; stronger effect = higher value.
Setting [9] is: H69AR cells + 2 uM doxorubicin, measured here: viability with 2 uM doxorubicin, stronger effect = lower value.
[10] abbreviates: H69AR cells, compound alone cytotoxicity.

Activity calls are given as the source filed them.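 The calls were made as follows, unless noted: active = viability at or below 10% of carrier control in both of two separate runs; inconclusive = viability at or below 10% in only one of the two runs; inactive = the rest.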

Sequence of Receptor tyrosine-protein kinase erbB-2 (Homo sapiens) (P04626 whole entry, looked up): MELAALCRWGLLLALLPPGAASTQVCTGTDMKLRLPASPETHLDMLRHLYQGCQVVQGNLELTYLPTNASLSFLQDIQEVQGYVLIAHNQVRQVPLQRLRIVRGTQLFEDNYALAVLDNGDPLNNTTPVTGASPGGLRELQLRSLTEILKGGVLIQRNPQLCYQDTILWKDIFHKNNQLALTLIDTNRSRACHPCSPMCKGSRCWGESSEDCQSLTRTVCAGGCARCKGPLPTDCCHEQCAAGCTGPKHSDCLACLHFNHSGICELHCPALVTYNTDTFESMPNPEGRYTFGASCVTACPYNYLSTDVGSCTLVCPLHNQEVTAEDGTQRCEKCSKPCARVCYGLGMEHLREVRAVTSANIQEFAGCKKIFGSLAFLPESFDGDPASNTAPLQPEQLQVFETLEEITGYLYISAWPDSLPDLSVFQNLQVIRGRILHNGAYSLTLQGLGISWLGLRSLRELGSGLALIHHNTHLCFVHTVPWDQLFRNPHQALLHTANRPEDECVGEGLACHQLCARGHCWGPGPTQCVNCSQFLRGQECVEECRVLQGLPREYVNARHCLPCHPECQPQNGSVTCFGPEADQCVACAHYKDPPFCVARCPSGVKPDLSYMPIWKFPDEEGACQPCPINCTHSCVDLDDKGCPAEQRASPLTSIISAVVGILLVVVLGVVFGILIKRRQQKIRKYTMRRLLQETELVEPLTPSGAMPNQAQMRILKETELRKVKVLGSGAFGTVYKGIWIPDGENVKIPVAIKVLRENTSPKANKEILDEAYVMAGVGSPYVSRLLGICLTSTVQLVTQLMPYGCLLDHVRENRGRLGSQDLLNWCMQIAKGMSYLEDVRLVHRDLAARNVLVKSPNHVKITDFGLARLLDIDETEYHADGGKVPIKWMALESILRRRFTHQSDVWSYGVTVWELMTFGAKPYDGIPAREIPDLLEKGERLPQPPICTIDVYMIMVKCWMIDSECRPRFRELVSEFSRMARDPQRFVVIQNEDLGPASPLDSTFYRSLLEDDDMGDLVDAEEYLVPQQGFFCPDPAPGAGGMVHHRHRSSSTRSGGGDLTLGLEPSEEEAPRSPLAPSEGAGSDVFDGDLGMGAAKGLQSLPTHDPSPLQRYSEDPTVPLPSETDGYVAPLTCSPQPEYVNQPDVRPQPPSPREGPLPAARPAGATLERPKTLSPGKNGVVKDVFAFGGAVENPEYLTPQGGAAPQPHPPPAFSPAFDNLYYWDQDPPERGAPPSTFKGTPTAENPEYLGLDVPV

For `COc1cccc(C2CC(c3ccccc3)n3ncnc3N2)c1` (stereo not given), the viability in experiment [1] was 87%; in experiment [3], 87% (inactive); in experiment [4], 93.5% (inactive); in experiment [5] it was 90.2% (inactive); in experiment [6] (setting [9]) it was 80%; in experiment [6] (setting [10]), 90.2%. In addition, the Her2 level in experiment [2] is 112% (inactive). The differential viability (reversal) in experiment [6] (H69AR cells + 2 uM doxorubicin) is 10.2% (inactive). The inhibition in experiment [7] is 2.82% (inactive); in experiment [8], 3.67% (inactive).
With `CCOC(=O)c1ccc(NS(=O)C23CC4CC(CC(C4)C2)C3)cc1` (stereo not given), the viability in experiment [1] is 95.5%; in experiment [3], 95.5% (inactive); in experiment [4], 74% (inactive); in experiment [5] it was 87.6% (inactive); in experiment [6] (setting [9]), 92.2%; in experiment [6] (setting [10]) it was 87.6%. Besides, the Her2 level in experiment [2] was 82% (inactive). For the same compound, the differential viability (reversal) in experiment [6] (H69AR cells + 2 uM doxorubicin) was -4.57% (inactive). Moreover, the inhibition in experiment [7] was -7.57% (inactive); in experiment [8], 3.28% (inactive).
Consider `CC1Cc2ccccc2N1Cc1cc(=O)n2ccsc2n1` (stereo not given), for which the viability in experiment [1] is 102%; in experiment [3] it was 102% (inactive); in experiment [4], 80.4% (inactive); in experiment [5], 74.7% (inactive); in experiment [6] (setting [9]), 92.6%; in experiment [6] (setting [10]), 74.7%. In addition, the Her2 level in experiment [2] is 78.5% (inactive). In experiment [6] (H69AR cells + 2 uM doxorubicin), the differential viability (reversal) was -17.9% (inactive). For the same compound, the inhibition in experiment [7] was -2.99% (inactive); in experiment [8], -6.98% (inactive).
`Cc1nnc(SCC(=O)Nc2ccc3c(c2)OCCO3)n1CC1CCCO1` (stereo not given): the viability in experiment [1] is 102%; in experiment [3] it was 102% (inactive); in experiment [4], 91.8% (inactive); in experiment [5] it was 94% (inactive); in experiment [6] (setting [9]), 90.6%; in experiment [6] (setting [10]), 94%. Besides, the Her2 level in experiment [2] is 88.5% (inactive). Also, the differential viability (reversal) in experiment [6] (H69AR cells + 2 uM doxorubicin) was 3.46% (inactive). The inhibition in experiment [7] was -5.14% (inactive); in experiment [8] it was -3.33% (inactive).
With `Cc1cnc(C(=O)Nc2ccc(N3CCN(C(=O)OC(C)(C)C)CC3)cc2)cn1`, the viability in experiment [1] is 109%; in experiment [3] it was 109% (inactive); in experiment [4], 100% (inactive); in experiment [5], 115% (inactive); in experiment [6] (setting [9]), 99.9%; in experiment [6] (setting [10]), 115%. For the same compound, the Her2 level in experiment [2] is 106% (inactive). In experiment [6] (H69AR cells + 2 uM doxorubicin), the differential viability (reversal) was 15.1% (inactive). The inhibition in experiment [7] is -5.84% (inactive); in experiment [8], -6.51% (inactive).
Take `C=CCN(CC=C)C(=O)CN1C(=O)c2ccccc2C1=O`: the viability in experiment [1] is 125%; in experiment [3], 125% (inactive); in experiment [4] it was 97.5% (inactive); in experiment [5], 92.2% (inactive); in experiment [6] (setting [9]) it was 92.1%; in experiment [6] (setting [10]) it was 92.2%. Besides, in experiment [2], the Her2 level is 89.5% (inactive). Moreover, the differential viability (reversal) in experiment [6] (H69AR cells + 2 uM doxorubicin) is 0.065% (inactive). Moreover, the results for the inhibition in experiment [7] and in experiment [8] were 0% (inactive) and 1.13% (inactive), respectively.
As to `COc1cccc(OC)c1C(=O)N1CCOCC1`, the viability in experiment [1] was 100%; in experiment [3] it was 100% (inactive); in experiment [4], 92.1% (inactive); in experiment [5], 100% (inactive); in experiment [6] (setting [9]), 85.1%; in experiment [6] (setting [10]) it was 100%. Besides, the Her2 level in experiment [2] is 87.5% (inactive). Moreover, the differential viability (reversal) in experiment [6] (H69AR cells + 2 uM doxorubicin) is 15% (inactive). For the same compound, the inhibition in experiment [7] is -1.84% (inactive); in experiment [8], -0.81% (inactive).
In the case of `CCOc1cc(NC(=O)c2ccccn2)c(OCC)cc1NC(=O)CC(C)C`, the viability is 74% in experiment [1]; 74% (inactive) in experiment [3]; 63.1% (inactive) in experiment [4]; 89% (inactive) in experiment [5]; 95.2% in experiment [6] (setting [9]); 89% in experiment [6] (setting [10]). Besides, in experiment [2], the Her2 level was 102% (inactive). Further, in experiment [6] (H69AR cells + 2 uM doxorubicin), the differential viability (reversal) is -6.29% (inactive). Moreover, the results for the inhibition in experiment [7] and in experiment [8] were 1.2% (inactive) and -6.23% (inactive), respectively.
For the compound `CN1CCN(c2nc3c(c(=O)[nH]c(=O)n3C)n2CCOc2ccccc2)CC1`, the viability in experiment [1] was 75.5%; in experiment [3], 75.5% (inactive); in experiment [4], 80.1% (inactive); in experiment [5], 92.2% (inactive); in experiment [6] (setting [9]), 91.5%; in experiment [6] (setting [10]), 92.2%. In experiment [2], the Her2 level is 85.5% (inactive). The differential viability (reversal) in experiment [6] (H69AR cells + 2 uM doxorubicin) was 0.615% (inactive). Besides, the inhibition in experiment [7] is -6.49% (inactive); in experiment [8] it was 2.62% (inactive).
`CC1(C)OC(=O)N(c2cccnc2)C1(C)O` (stereo not given): the viability is 117% in experiment [1]; 117% (inactive) in experiment [3]; 100% (inactive) in experiment [4]; 91.5% (inactive) in experiment [5]; 80% in experiment [6] (setting [9]); 91.5% in experiment [6] (setting [10]). The Her2 level in experiment [2] is 83% (inactive). Further, the differential viability (reversal) in experiment [6] (H69AR cells + 2 uM doxorubicin) is 11.6% (inactive). Besides, the values for the inhibition in experiment [7] and in experiment [8] were -5.6% (inactive) and 3.02% (inactive), respectively.
Regarding `CCNCc1cc2cc(C)ccc2[nH]c1=O`, the viability is 106% in experiment [1]; 106% (inactive) in experiment [3]; 80.6% (inactive) in experiment [4]; 82.7% (inactive) in experiment [5]; 90.6% in experiment [6] (setting [9]); 82.7% in experiment [6] (setting [10]). The Her2 level in experiment [2] is 99% (inactive). The differential viability (reversal) in experiment [6] (H69AR cells + 2 uM doxorubicin) was -7.93% (inactive). Moreover, the inhibition in experiment [7] was -8.78% (inactive); in experiment [8], -7% (inactive).
Consider `Cc1ccc(S(=O)(=O)N2CCN(C(=O)CSc3nnnn3C)C2)cc1`, for which the viability in experiment [1] was 110%; in experiment [3], 110% (inactive); in experiment [4], 85.3% (inactive); in experiment [5] it was 102% (inactive); in experiment [6] (setting [9]), 101%; in experiment [6] (setting [10]) it was 102%. Moreover, the Her2 level in experiment [2] was 104% (inactive). In addition, in experiment [6] (H69AR cells + 2 uM doxorubicin), the differential viability (reversal) was 1.78% (inactive). Further, the results for the inhibition in experiment [7] and in experiment [8] were -0.66% (inactive) and 0.17% (inactive), respectively.
With `CCOC(=O)CSC1=C(C#N)C(c2ccc(Cl)cc2)C(C(=O)OC)C(=O)N1` (stereo not given), the viability in experiment [1] was 104%; in experiment [3], 104% (inactive); in experiment [4], 85.4% (inactive); in experiment [5] it was 88.5% (inactive); in experiment [6] (setting [9]), 88.4%; in experiment [6] (setting [10]), 88.5%. In experiment [2], the Her2 level was 143% (inactive). Further, the differential viability (reversal) in experiment [6] (H69AR cells + 2 uM doxorubicin) was 0.1% (inactive). Further, the inhibition in experiment [7] is -4.74% (inactive); in experiment [8], 4.83% (inactive).
On to `CCOC(=O)c1sc(NC(=O)CSc2nnnn2-c2ccccc2)c(C(=O)OCC)c1C`, for which the viability in experiment [1] is 80%; in experiment [3], 80% (inactive); in experiment [4] it was 36.6% (inactive); in experiment [5], 65.7% (inactive); in experiment [6] (setting [9]), 46.1%; in experiment [6] (setting [10]), 65.7%. The Her2 level in experiment [2] is 85% (inactive). In addition, the differential viability (reversal) in experiment [6] (H69AR cells + 2 uM doxorubicin) is 19.6% (inactive). Besides, the inhibition was 4.68% (inactive) in experiment [7] and -6.83% (inactive) in experiment [8].
Regarding `CC(=O)Nc1ccn(-c2ccccc2)n1`, the viability in experiment [1] was 83%; in experiment [3], 83% (inactive); in experiment [4], 97.9% (inactive); in experiment [5], 93.6% (inactive); in experiment [6] (setting [9]), 97.6%; in experiment [6] (setting [10]), 93.6%. In experiment [2], the Her2 level was 105% (inactive). For the same compound, the differential viability (reversal) in experiment [6] (H69AR cells + 2 uM doxorubicin) was -4.04% (inactive). In addition, the inhibition in experiment [7] is 0% (inactive); in experiment [8] it was -6.77% (inactive).
With `O=C1CC(c2ccsc2)c2cc3c(cc2N1)OCCO3` (stereo not given), the viability in experiment [1] was 103%; in experiment [3], 103% (inactive); in experiment [4], 67.6% (inactive); in experiment [5], 26.9% (active); in experiment [6] (setting [9]) it was 60.2%; in experiment [6] (setting [10]), 26.9%. In addition, in experiment [2], the Her2 level was 98.5% (inactive). In addition, the differential viability (reversal) in experiment [6] (H69AR cells + 2 uM doxorubicin) is -33.3% (inactive). For the same compound, the inhibition in experiment [7] is -2.93% (inactive); in experiment [8] it was -5.25% (inactive).
